Measurements gathered from unrelated publications.
Lines come from different studies, so protocols differ.
Target: Serine/threonine-protein kinase mTOR (MTOR, Homo sapiens, UniProt P42345)

For `O=C(NCc1ncc(C(F)(F)F)cc1Cl)c1ccc2c(c1)C1(CCS(=O)(=O)CC1)[C@@H](C1CC1)N2S(=O)(=O)c1ccc(F)cc1`, the remaining binding was 92% (cell-free assay, competition with immobilised ligand; 1 µM).
With `O=C(c1ccc(Nc2ncc(Cl)c(-c3cc4ccccc4s3)n2)cc1)N1CCC(N2CCCC2)CC1` the remaining binding was 80% (binding, competition with immobilised ligand; 1 µM).
`COc1ncc2cc3ccccc3nc2c1C#N` gave a remaining binding of 91% (cell-free assay, competition with immobilised ligand; 5 µM).
`c1cnn2ncc(-c3ccnc(N4CCC45COC5)n3)c2c1` gave a remaining binding of 96% (binding; 1 µM).
The remaining binding of `Nc1ncc2c(n1)-c1c([nH]c3ccc(C#CC4CC4)cc13)CCCC2` is reported as 100% (binding, competition with immobilised ligand; 1 µM).
`CCC(=O)N[C@H]1CC[C@@H](C(=O)N(C)c2ccc(-c3nc4ccccc4o3)cc2)C1` gave a remaining binding of 92% (cell-free assay, competition with immobilised ligand; 1 µM).
`COc1ccnn2ncc(-c3ccnc(N(C)C)n3)c12` has a remaining binding of 95% (binding; 1 µM).
With `CN(C)C(=O)Cn1cc(-c2nc(C3(c4ccc(-c5cnc(N)nc5)cc4)CC3)no2)cn1` the remaining binding was 91% (cell-free assay, competition with immobilised ligand; 1 µM).
With `O=C(Nc1c[nH]nc1C(=O)NC1CCNCC1)c1cc(F)cc(F)c1` the remaining binding was 100% (binding, competition with immobilised ligand; 1 µM).
With `C[C@H]1CCN(c2nccc(-c3cnn4ncccc34)n2)C1` the remaining binding was 100% (binding; 1 µM).
With `O=C(c1ccc(Nc2ncc(Cl)c(-c3ccc(Cl)s3)n2)cc1)N1CCC(N2CCCC2)CC1` the remaining binding was 86% (binding, competition with immobilised ligand; 1 µM).
The remaining binding of `O=C(O)c1cc(-c2ccc(C3CCNCC3)cc2)c2ccc(-c3ccc(C(F)(F)F)cc3)cc2c1` is reported as 90% (cell-free assay, competition with immobilised ligand; 1 µM).
The remaining binding of `Cc1cnn2ncc(-c3ccnc(N(C)C)n3)c2c1` is reported as 100% (binding; 1 µM).
The remaining binding of `O=C(c1ccc(Nc2nccc(-c3cc4ccccc4s3)n2)cc1)N1CCC(N2CCCC2)CC1` is reported as 100% (binding, competition with immobilised ligand; 1 µM).
`FC(F)(F)Oc1cccc(-c2cnc3ccc(-c4ccncc4)nn23)c1` gave a remaining binding of 42% (cell-free assay, competition with immobilised ligand; 5 µM).
For `C[C@@H](c1ccc(-n2cnc3c(N)ncnc32)cc1)N1CCc2nn(C)c(Cc3ccccc3)c2C1=O`, the remaining binding was 83% (binding, competition with immobilised ligand; 0.1 µM).
`CN(CCCC(F)(F)F)c1nccc(-c2cnn3ncccc23)n1` gave a remaining binding of 95% (binding; 1 µM).
`c1ccc(N2CCN(Cc3nc4ccccc4[nH]3)CC2)nc1` gave a remaining binding of 100% (cell-free assay, competition with immobilised ligand; 1 µM).
`CNC(=O)[C@@H]1CC[C@@H](n2c(-c3ccc4cnccc4c3)nc3ccc(C(=O)NCc4cccc(C(N)=O)c4)cc32)C1` gave a remaining binding of 66% (binding, competition with immobilised ligand; 1 µM).
`CNC(=O)Nc1ccc2c(c1)CC[C@@]21OC(=O)N(CC(=O)N(Cc2ccc(F)cc2)[C@@H](C)C(F)(F)F)C1=O` has a remaining binding of 92% (cell-free assay, competition with immobilised ligand; 1 µM).
For `CN(C)c1ncc(F)c(-c2cnn3ncccc23)n1`, the remaining binding was 100% (binding; 1 µM).
